pIC50, pKi: −log10 of the molar value.
Assays:
Cannabinoid receptor 1 [1] = molecular target: T1, Cannabinoid receptor 1 (Homo sapiens, UniProt P21554); assay: Displacement of [3H]CP-55,940 from human recombinant cannabinoid CB1 receptor expressed in CHO cells; assay type: cell-based
Cannabinoid receptor 2 [2] = molecular target: T2, Cannabinoid receptor 2 (Homo sapiens, UniProt P34972); assay: Displacement of [3H]CP-55,940 from human recombinant cannabinoid CB2 receptor expressed in CHO cells; assay type: cell-based
[3] = Metabolic stability in mouse plasma assessed as compound remaining after 10 mins; assay type: ADME, cell-free; conditions: read-out: Stability
Cannabinoid receptor 1 [4] = molecular target: T1, Cannabinoid receptor 1; assay: Binding affinity to human cannabinoid CB1 receptor
Cannabinoid receptor 2 [5] = molecular target: T2, Cannabinoid receptor 2; assay: Displacement of [3H]CP-55,940 from human recombinant cannabinoid CB2 receptor expressed in CHO cells at 1 uM; assay type: cell-based
[6] = Lipophilicity, log P of the compound; assay type: physicochemical; conditions: octanol/water
Cannabinoid receptor 2 [7] = molecular target: T2, Cannabinoid receptor 2; assay: Binding affinity to human cannabinoid CB2 receptor
Outline: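 Membranes from sonicated CHO cells stably expressing human CB2 (about 100,000 cells/well). Incubated 120 min at 37 °C with 1 nM [3H]CP-55,940, test compound at 10^-10 to 10^-5 M, in TRIS pH 7.4 with 12 mM MgCl2 and 2% BSA. Nonspecific binding defined by 10 µM CP-55,940. Filtration and scintillation counting; duplicates. IC50 by nonlinear regression, converted to Ki by Cheng-Prusoff (Kd 11.8 nM).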

Homo sapiens = species on record: Homo sapiens; assay: Selectivity ratio of Ki for human recombinant cannabinoid CB1 receptor to Ki for human recombinant cannabinoid CB2 receptor

T2 sequence (P34972 whole entry): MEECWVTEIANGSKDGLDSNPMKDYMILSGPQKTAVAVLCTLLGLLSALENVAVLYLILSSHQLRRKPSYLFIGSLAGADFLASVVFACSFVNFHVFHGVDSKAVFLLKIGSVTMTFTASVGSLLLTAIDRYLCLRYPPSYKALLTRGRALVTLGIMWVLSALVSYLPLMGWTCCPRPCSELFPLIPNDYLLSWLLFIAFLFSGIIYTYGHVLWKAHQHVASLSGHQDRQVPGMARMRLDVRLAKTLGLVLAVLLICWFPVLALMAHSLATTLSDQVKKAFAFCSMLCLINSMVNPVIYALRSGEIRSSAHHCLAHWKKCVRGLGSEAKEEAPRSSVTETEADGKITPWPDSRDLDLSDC
T1 sequence (P21554 whole entry): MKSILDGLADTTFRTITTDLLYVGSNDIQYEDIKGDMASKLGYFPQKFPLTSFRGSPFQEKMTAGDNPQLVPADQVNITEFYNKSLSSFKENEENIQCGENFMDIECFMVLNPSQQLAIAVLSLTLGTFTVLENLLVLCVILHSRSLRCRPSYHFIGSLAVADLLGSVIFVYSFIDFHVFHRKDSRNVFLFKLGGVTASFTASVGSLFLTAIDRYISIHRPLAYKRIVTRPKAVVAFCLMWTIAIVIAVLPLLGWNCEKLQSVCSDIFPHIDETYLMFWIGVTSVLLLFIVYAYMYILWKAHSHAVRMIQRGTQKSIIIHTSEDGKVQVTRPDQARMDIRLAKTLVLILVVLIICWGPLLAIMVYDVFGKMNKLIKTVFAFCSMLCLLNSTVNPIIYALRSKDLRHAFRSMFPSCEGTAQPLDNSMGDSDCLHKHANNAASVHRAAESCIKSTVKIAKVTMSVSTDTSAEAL

| Compound | inhibition (Cannabinoid receptor 2 [5]) | pKi (Cannabinoid receptor 2 [2]) | further results |
| --- | --- | --- | --- |
| O=C(CCc1nc(-c2ccc(F)cc2)no1)Nc1ccc2c(c1)c1ccccc1n2CCF | – | 7.39 | pIC50 (Cannabinoid receptor 1 [1]): < 6.00 |
| O=C(CCc1nc(-c2ccc(F)cc2)no1)Nc1ccc2c(c1)c1ccccc1n2CCO | – | 5.96 | – |
| CCCCOc1c(O[11CH3])ccc2cc(C(=O)NC3CCCCC3)c(=O)[nH]c12 | – | – | remaining at 10 min [3]: 24%; pKi (Cannabinoid receptor 1 [4]): < 6.00 |
| O=C(CCCc1nc(-c2ccc(Cl)cc2)no1)Nc1ccc2c(c1)c1ccccc1n2CCO | – | 6.23 | – |
| O=C(CCc1nc(-c2ccc(F)cc2Br)no1)Nc1ccc2c(c1)c1ccccc1n2CCCF | – | 5.74 | – |
| CCCCOc1c(OCC[18F])ccc2cc(C(=O)NC3CCCCC3)c(=O)[nH]c12 | – | – | remaining at 10 min [3]: 41%; pKi (Cannabinoid receptor 1 [4]): < 6.00 |
| O=C(CCc1nc(-c2ccc(F)cc2Br)no1)Nc1ccc2c(c1)c1ccccc1n2CCCO | – | 7.48 | pIC50 (Cannabinoid receptor 1 [1]): < 6.00 |
| O=C(CCc1nc(-c2ccc(Br)cc2F)no1)Nc1ccc2c(c1)c1ccccc1n2CCF | – | 6.32 | – |
| O=C(CCCc1nc(-c2ccc(F)cc2)no1)Nc1ccc2c(c1)c1ccccc1n2CCCF | 0% | – | – |
| O=C(CCc1nc(-c2ccc(F)cc2Br)no1)Nc1ccc2c(c1)c1ccccc1n2CCCCO | – | 7.02 | pIC50 (Cannabinoid receptor 1 [1]): < 6.00 |
| COc1ccc(S(=O)(=O)c2ccc([C@H](C)NS(C)(=O)=O)cc2)c(S(=O)(=O)c2ccc(O[11CH3])cc2)c1 | – | – | logP [6]: 2.15; pKi (Cannabinoid receptor 2 [7]): 8.35; pKi (Cannabinoid receptor 1 [4]): 7.10 |
| O=C(CCc1nc(-c2ccc(F)cc2Br)no1)Nc1ccc2c(c1)c1ccccc1n2CCF | – | 8.24 | pIC50 (Cannabinoid receptor 1 [1]): < 6.00; Ratio Ki (Homo sapiens): > 200 |
| N#Cc1cc(F)ccc1-c1noc(CCC(=O)Nc2ccc3c(c2)c2ccccc2n3CCF)n1 | – | 6.07 | pIC50 (Cannabinoid receptor 1 [1]): < 6.00 |
| O=C(CCc1nc(-c2ccc(F)cc2)no1)Nc1ccc2c(c1)c1ccccc1n2CCCO | – | 6.71 | – |
| O=C(CCc1nc(-c2ccc(Cl)cc2)no1)Nc1ccc2c(c1)c1ccccc1n2CCF | – | 6.54 | – |
| CCn1c2ccccc2c2cc(NC(=O)CCc3nc(-c4ccc(F)cc4C#N)no3)ccc21 | – | 8.16 | pKi (Cannabinoid receptor 1 [1]): < 5.00 |
| O=C(CCc1nc(-c2ccc(Cl)cc2)no1)Nc1ccc2c(c1)c1ccccc1n2CCO | – | 6.00 | – |
| O=C(CCCc1nc(-c2ccc(F)cc2Br)no1)Nc1ccc2c(c1)c1ccccc1n2CCF | – | 6.25 | – |
| O=C(CCc1nc(-c2ccc(F)cc2Br)no1)Nc1ccc2c(c1)c1ccccc1n2CCO | – | 6.44 | – |
| Cc1ccc(-c2noc(CCCC(=O)Nc3ccc4c(c3)c3ccccc3n4CCCF)n2)cc1 | 0% | – | – |
| N#Cc1cc(F)ccc1-c1noc(CCC(=O)Nc2ccc3c(c2)c2ccccc2n3CCO)n1 | – | 6.31 | – |
| Cc1ccc(-c2noc(CCC(=O)Nc3ccc4c(c3)c3ccccc3n4CCF)n2)cc1 | – | 6.42 | – |
| Cc1c(CCN2CCOCC2)c2cc(O[11CH3])ccc2n1C(=O)c1cccc(Cl)c1Cl | – | – | pKi (Cannabinoid receptor 2 [7]): 7.46; pKi (Cannabinoid receptor 1 [4]): 5.22 |
| Cc1s/c(=N\C(=O)C2C(C)(C)C2(C)C)n(CCO[11CH3])c1C | – | – | pKi (Cannabinoid receptor 2 [7]): 9.19; pKi (Cannabinoid receptor 1 [4]): 6.57 |
| CCCCOc1c(OC)ccc2cc(C(=O)NCc3ccc([18F])cc3)c(=O)[nH]c12 | – | – | pKi (Cannabinoid receptor 2 [7]): 8.55; pKi (Cannabinoid receptor 1 [4]): < 5.00 |

Further lines, with some results ahead:

| inhibition (Cannabinoid receptor 2 [5]) | Compound | pKi (Cannabinoid receptor 2 [2]) | further results |
| --- | --- | --- | --- |
| 25% | O=C(CCCc1nc(-c2ccc(F)cc2Br)no1)Nc1ccc2c(c1)c1ccccc1n2CCCF | – | – |
| 10% | O=C(CCc1nc(-c2ccc(F)cc2)no1)Nc1ccc2c(c1)c1ccccc1n2CCCF | – | – |
| 35% | O=C(CCc1nc(-c2ccc(Br)cc2F)no1)Nc1ccc2c(c1)c1ccccc1n2CCO | – | – |
| 12% | O=C(CCCc1nc(-c2ccc(F)cc2)no1)Nc1ccc2c(c1)c1ccccc1n2CCO | – | – |
| 25% | O=C(CCCc1nc(-c2ccc(F)cc2)no1)Nc1ccc2c(c1)c1ccccc1n2CCF | – | – |
| 28% | Cc1ccc(-c2noc(CCC(=O)Nc3ccc4c(c3)c3ccccc3n4CCCO)n2)cc1 | – | – |
| 10% | Cc1ccc(-c2noc(CCC(=O)Nc3ccc4c(c3)c3ccccc3n4CCO)n2)cc1 | – | – |
| 0% | Cc1ccc(-c2noc(CCCC(=O)Nc3ccc4c(c3)c3ccccc3n4CCF)n2)cc1 | – | – |
| 13% | Cc1ccc(-c2noc(CCC(=O)Nc3ccc4c(c3)c3ccccc3n4CCCF)n2)cc1 | – | – |
| 13% | Cc1ccc(-c2noc(CCCC(=O)Nc3ccc4c(c3)c3ccccc3n4CCCO)n2)cc1 | – | – |
| 9% | O=C(CCCc1nc(-c2ccc(F)cc2Br)no1)Nc1ccc2c(c1)c1ccccc1n2CCCO | – | – |
| 0% | O=C(CCCc1nc(-c2ccc(F)cc2Br)no1)Nc1ccc2c(c1)c1ccccc1n2CCO | – | – |
| 35% | O=C(CCc1nc(-c2ccc(F)cc2Br)no1)Nc1ccc2c(c1)c1ccccc1n2CCCCF | – | – |
| 43% | O=C(CCc1nc(-c2ccc(Cl)cc2)no1)Nc1ccc2c(c1)c1ccccc1n2CCCF | – | – |
| 19% | O=C(CCCc1nc(-c2ccc(F)cc2)no1)Nc1ccc2c(c1)c1ccccc1n2CCCO | – | – |
| 4% | Cc1ccc(-c2noc(CCCC(=O)Nc3ccc4c(c3)c3ccccc3n4CCO)n2)cc1 | – | – |
| 23% | O=C(CCCc1nc(-c2ccc(Cl)cc2)no1)Nc1ccc2c(c1)c1ccccc1n2CCF | – | – |
| 10% | O=C(CCCc1nc(-c2ccc(Cl)cc2)no1)Nc1ccc2c(c1)c1ccccc1n2CCCO | – | – |
